# Compound activity deposited in PubChem by SRMLSC.
# Many of the other results were omitted from the sample, so hits are more common in it than they were.
# HUVEC prolif 384 = inhibitors of human endothelial cell proliferation; HUVEC proliferation, CellTiter-Glo luminescence, 72 h; hits give low values; viability, % at 10 µM (by protocol); hit rate 1.1% among 86,000;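 active = viability at or below 30%; inactive = viability above 30%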;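 also: 100% = median luminescence of DMSO-only cell control wells on each plate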
# Lung fibro prol = blocks proliferation of human lung fibroblasts | LL 47 human lung fibroblast viability, ATP luminescence; hits give low values | viability, % at 10 µM | hit rate 1.1% among 85,000;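 active = viability at or below 50% in the single dose screen; inactive = viability above 50%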;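 also: compound exposure lasted 72 h before the ATP readout; 100% = median luminescence of untreated cell-only wells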
#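 material = human LL 47 lung fibroblast cells | dosing = compounds added from tenfold dosing solution, 0.1% DMSO final | timing = overnight cell rest, 72 h compound treatment at 37 °C | measured by = CellTiter-Glo luminescence measuring cellular ATP | evaluation = % viability versus median cells-only luminescence | control set = cell-only wells, no compound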
# PTEN del growth = growth suppressors of cells with PTEN tumor suppressor deletion; AID 827; hit rate 1.2% among 140,000; HCT116 PTEN-null viability, CellTiter-Glo, 60 h; hits give low values; viability, % at 10 µM;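 active = viability at or below a set limit, 4 SD under the median of all tested compounds, cut at about 3.7% in these data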;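 also: PTEN knockout HCT116 line with beta catenin targeted HCT116 as companion control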
# H69AR inhibit = growth inhibitors of human H69AR lung tumor cells. H69AR lung tumor viability, ATP luminescence, 72 h; hits give low values. viability, % at 10 µM. hit rate 6% among 85,000;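 active = viability at or below 40%; inactive = viability above 40%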;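 also: multidrug resistant small cell line overexpressing MRP-1 efflux transporter; 100% = mean luminescence of untreated control wells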
# bCat KO growth = beta-catenin-lacking colon tumor cell growth suppression. viability, % at 10 µM. HCT116 beta-catenin knockout viability, CellTiter-Glo, 60 h; hits give low values. hit rate 1.5% among 140,000. AID 818;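 active = viability at or under a set limit, the compound median less 4 SD, cut at about 6% in these data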;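 also: 0% = Hyamine 1622 control at 20 µM and 100% = untreated cell control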
# An asterisk follows results filed as active; . = no result shown.
SMILES,HUVEC prolif 384,Lung fibro prol,PTEN del growth,H69AR inhibit,bCat KO growth
O=C(c1ccc(S(=O)(=O)c2ccccc2Cl)c([N+](=O)[O-])c1)N1CCCCCC1,.,.,25,.,20
Cc1ccc(-c2nc3cnccn3c2Nc2ccc3c(c2)OCO3)cc1,78,92,58,25*,63
CCc1ccc(OCC(O)CN2CCC(CN3C(=O)c4cccc5cccc(c45)C3=O)CC2)cc1 (stereo unspecified),.,.,1.2*,.,1.1*
Cn1cnc([N+](=O)[O-])c1S(=O)(=O)c1ccc(Cl)cc1,.,.,1.7*,.,1.6*
CCN1/C(=C(\O)c2ccccc2)C(=O)c2ccccc2S1(=O)=O,62,89,62,33*,52
CCOc1c(Br)ccc2c1sc1nc[nH]c(=O)c12,26*,99,86,79,92
Cc1cc(N2CCN(C)CC2)nc2ccc(NC(=O)c3ccc(Br)o3)cc12,8.2*,43*,11,4.2*,14
COc1cccc(NC(=O)COC(=O)c2cccnc2)c1,90,103,102,99,96
O=C(Nc1ccc(Cl)c(Cl)c1)c1cccc(S(=O)(=O)NCc2cccnc2)c1,.,.,16,.,15
CC1SC(=Nc2ccccc2)N(S(=O)(=O)c2ccccc2)C1=O (stereo unspecified),.,.,95,.,93
Cc1ccc(CN(CC(=O)NC2CCCC2)C(=O)CSc2nnc(COc3ccccc3)o2)cc1,48,86,83,16*,91
O=C(Nc1ccccc1)Nc1cc(OCC(F)(F)F)cc(OCC(F)(F)F)c1,.,.,1.9*,.,2.2*
CNC(=O)C1C(=S)NC(N)=C(C#N)C1c1ccccc1 (stereo unspecified),.,.,1.0*,.,0.5*
CCOC(=O)C(C)/C(C)=N/NC(N)=S (stereo unspecified),.,.,110,.,103
CC1CCCCN1C(=O)CSc1nc(C2CC2)nc2c1cnn2-c1ccccc1 (stereo unspecified),.,.,76,.,80
O=C(N/N=C\c1cn(-c2ccccc2)nc1-c1ccccc1)c1ccc(Br)o1,.,.,7,.,7
COc1ccccc1Nc1ccc(S(=O)(=O)N2CCCCC2)cc1[N+](=O)[O-],.,.,69,.,76
CCCCn1nnc(NC(=S)NC(=O)c2cccs2)n1,.,.,99,.,96
COc1ccc(C(=O)NN/C(C)=C/C(=O)C(F)(F)C(F)(F)C(F)(F)F)cc1,.,.,29,.,23
Cc1cc(C(=O)NCC2CCCO2)n(-c2ccccc2)n1 (stereo unspecified),97,100,97,94,96
COc1ccc(NC2=NC(=S)N(c3ccccc3C)C23CCCCC3)cc1,.,.,101,.,95
COC(=O)C1CC(=O)c2sccc2C1 (stereo unspecified),.,.,114,.,100
O=S(=O)(c1ccccc1)N1CCN=C1SCc1cccc(Cl)c1,.,.,76,.,78
Cc1oc2c(c1C(=O)c1ccc(Cl)cc1)C(=O)C(=O)c1ccccc1-2,.,.,0.9*,.,0.9*
CCOC(=O)c1sc(NC(=O)c2ccc(Cl)s2)cc1C,67,104,96,97,90
SMILES,HUVEC prolif 384,Lung fibro prol,PTEN del growth,H69AR inhibit,bCat KO growth
CC(Sc1nc(C(C)(C)C)cc(-c2ccccc2)c1C#N)C(=O)Nc1ccccc1 (stereo unspecified),.,.,87,.,82
COc1ccc(-c2nc(C(N)=O)c3[nH]c(=O)n(-c4cccc(Cl)c4)c3n2)cc1OC,32,7.5*,2.3*,2.1*,7
Cc1ccccc1N1CN(Cc2ccco2)CNC1=S,.,.,91,.,94
Cc1ccc(NC(=O)c2cc(C(=O)c3cc(Cl)ccc3O)cn(-c3ccc(C)cc3)c2=O)cc1,.,.,33,.,46
COC(=O)c1c(C)[nH]c(C(=O)CSc2ncnc3sc(-c4ccccc4)cc23)c1C,.,.,16,.,14
COc1ccccc1NC(=O)N(Cc1ccco1)Cc1cc2cc(C)cc(C)c2[nH]c1=O,61,105,30,19*,31
CC(=O)c1ccc(NC(=S)N2CC(C)CC(C)C2)cc1 (stereo unspecified),.,.,96,.,93
COC(=O)c1ccc2c(c1)C(C)(C)C(/C=C/c1ccc(O)cc1)=[N+]2C,.,.,1.7*,.,1.9*
COc1ccc2nc3c(cc2c1)c(NC(=O)c1cccs1)nn3CC(C)C,82,73,7,35*,14
O=C(Cn1cnc2cc([N+](=O)[O-])ccc2c1=O)NC(c1ccccc1)c1ccccc1,.,.,94,.,98
COc1cccc(/C=N/Nc2nc(Nc3ccccc3)nc(-n3nc(C)cc3C)n2)c1O,.,.,2.0*,.,2.8*
O=C(Cn1c(SCC(=O)N2CCc3ccccc32)nc2ccccc21)NC1CCCC1,76,103,93,29*,94
